In ChEMBL document CHEMBL1156575, “Toward an optimal blood-brain barrier shuttle by synthesis and evaluation of peptide libraries” (J Med Chem, 2008):
Where a SMILES comes first, the peptide text is derived from it. [ ]: non-standard residue; d: D form. Tpi = O=C(O)[C@@H]1Cc2c([nH]c3ccccc23)CN1; NMeW = CN[C@@H](Cc1c[nH]c2ccccc12)C(=O)O; 2Nal = N[C@@H](Cc1ccc2ccccc2c1)C(=O)O; Dopa = N[C@@H](Cc1ccc(O)c(O)c1)C(=O)O; NMehPhe = CN[C@@H](CCc1ccccc1)C(=O)O; NMeF = CN[C@@H](Cc1ccccc1)C(=O)O; NMePhg = CN[C@H](C(=O)O)c1ccccc1; 3Pal = N[C@@H](Cc1cccnc1)C(=O)O; Tic = O=C(O)[C@@H]1Cc2ccccc2CN1; Phg = N[C@H](C(=O)O)c1ccccc1

Legend:
[1] = Membrane permeability by PAMPA in presence of 20% 1-propanol; assay type: ADME; settings: read-out: permeability
In short: (§1)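 PAMPA-BBB model, 200 µM compound in pION buffer pH 7.4 with 20% 1-propanol in the donor well. Filter coated with phospholipid mix (20 mg/mL in dodecane); acceptor holds buffer plus 1-propanol. Incubated 4 h at room temperature, saturated humidity, orbital shaking 100 rpm. Donor and acceptor quantified by RP-HPLC. % transport at 4 h and Pe (eq 1) calculated; mean ± SD.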

[2] = Membrane permeability assessed as passive transport after 4 hrs by PAMPA
[3] = Membrane permeability assessed as passive transport after 4 hrs by PAMPA in presence of 20% 1-propanol; assay type: ADME; in short: as §1
[4] = Membrane permeability by PAMPA
HeLa = experiment: Cytotoxicity against human HeLa cells at 25 to 100 uM after 24 hrs by MTT assay; assay type: functional, cell-based
In short: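 HeLa cells seeded at 7000 cells/well and grown 24 h, then given peptide in medium (solutions centrifuged first, as not fully soluble) at 25, 50 and 100 µM for 24 h at 37 °C. MTT added at 22 h (0.5 mg/mL final) for 2 h. Formazan dissolved in 2-propanol, A570 read after 45 min. Viability is % of untreated cells; mean ± SD.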

[5] = Stability in human serum after 12 hrs

| Structure (SMILES) | permeability [2] | Papp ([4]; permeability) | further results |
| --- | --- | --- | --- |
| Cn1c(=O)c2c(ncn2C)n(C)c1=O [CAFFEINE] | 3.6% | 1.8 ×10⁻⁶ cm/s | Papp [1]: 1.8 ×10⁻⁶ cm/s; permeability [3]: 3.6% |
| CN(C(=O)[C@@H]1Cc2c([nH]c3ccccc23)CN1)[C@@H](Cc1ccccc1)C(=O)N(C)[C@@H](Cc1ccccc1)C(=O)N(C)[C@@H](Cc1ccccc1)C(N)=O (H-[Tpi][NMeF][NMeF][NMeF]-NH2) | 1.3% | 0.6 ×10⁻⁶ cm/s |  |
| CC(=O)N[C@@H](Cc1ccc2ccccc2c1)C(=O)N(C)[C@@H](Cc1ccccc1)C(=O)N(C)[C@@H](Cc1ccccc1)C(=O)N(C)[C@@H](Cc1ccccc1)C(N)=O (Ac-[2Nal][NMeF][NMeF][NMeF]-NH2) |  |  | Activity (HeLa): Not toxic |
| CC(=O)N(C)[C@@H](Cc1ccccc1)C(=O)N(C)[C@@H](Cc1ccccc1)C(=O)N(C)[C@@H](Cc1ccccc1)C(=O)N(C)[C@@H](Cc1ccccc1)C(=O)O (Ac-[NMeF][NMeF][NMeF][NMeF]-OH) | 1.9% | 0.9 ×10⁻⁶ cm/s |  |
| CN(C(=O)[C@H](Cc1ccc2ccccc2c1)NC(=O)[C@@H](N)Cc1ccc(O)c(O)c1)[C@@H](Cc1ccccc1)C(=O)N(C)[C@@H](Cc1ccccc1)C(=O)N(C)[C@@H](Cc1ccccc1)C(N)=O (H-[Dopa][2Nal][NMeF][NMeF][NMeF]-NH2) | 0.7% |  | Papp [4]: 0.3 ×10⁻⁶ cm/s |
| CN(C(=O)[C@@H]1Cc2ccccc2CN1)[C@@H](Cc1ccccc1)C(=O)N(C)[C@@H](Cc1ccccc1)C(=O)N(C)[C@@H](Cc1ccccc1)C(N)=O (H-[Tic][NMeF][NMeF][NMeF]-NH2) | 4.6% | 2.2 ×10⁻⁶ cm/s |  |
| CC(=O)N(C)[C@@H](Cc1c[nH]c2ccccc12)C(=O)N(C)[C@@H](Cc1ccccc1)C(=O)N(C)[C@@H](Cc1ccccc1)C(=O)N(C)[C@@H](Cc1ccccc1)C(N)=O (Ac-[NMeW][NMeF][NMeF][NMeF]-NH2) | 2.9% | 1.4 ×10⁻⁶ cm/s |  |
| CC(C)NCC(O)COc1cccc2ccccc12 (centres undefined) [PROPRANOLOL] | 13.5% | 6.9 ×10⁻⁶ cm/s | Papp [1]: 8.4 ×10⁻⁶ cm/s; permeability [3]: 14.9% |
| CC(=O)N(C)[C@H](C(=O)N(C)[C@@H](Cc1ccccc1)C(=O)N(C)[C@@H](Cc1ccccc1)C(=O)N(C)[C@@H](Cc1ccccc1)C(N)=O)c1ccccc1 (Ac-[NMePhg][NMeF][NMeF][NMeF]-NH2) | 1.5% | 0.7 ×10⁻⁶ cm/s |  |
| CC(=O)N(C)[C@@H](Cc1ccccc1)C(=O)N(C)[C@@H](Cc1ccccc1)C(=O)N(C)[C@@H](Cc1ccccc1)C(=O)N(C)[C@@H](Cc1ccccc1)C(N)=O (stereo in doubt; form 2) |  |  | remaining at 12 h [5]: 91%; Activity (HeLa): Not toxic |
| NCCc1ccc(O)c(O)c1 [DOPAMINE] | 0% |  | permeability [3]: 0% |
| CC(=O)N[C@@H](Cc1c[nH]c2ccccc12)C(=O)N(C)[C@@H](Cc1ccccc1)C(=O)N(C)[C@@H](Cc1ccccc1)C(=O)N(C)[C@@H](Cc1ccccc1)C(N)=O (Ac-W[NMeF][NMeF][NMeF]-NH2) | 3.9% | 1.8 ×10⁻⁶ cm/s |  |
| CC(=O)N[C@H](C(=O)N(C)[C@@H](Cc1ccccc1)C(=O)N(C)[C@@H](Cc1ccccc1)C(=O)N(C)[C@@H](Cc1ccccc1)C(N)=O)c1ccccc1 (Ac-[Phg][NMeF][NMeF][NMeF]-NH2) | 0% |  |  |
| CC(=O)N1Cc2[nH]c3ccccc3c2C[C@H]1C(=O)N(C)[C@@H](Cc1ccccc1)C(=O)N(C)[C@@H](Cc1ccccc1)C(=O)N(C)[C@@H](Cc1ccccc1)C(N)=O (Ac-[Tpi][NMeF][NMeF][NMeF]-NH2) | 3.2% | 1.5 ×10⁻⁶ cm/s |  |
| N[C@@H](Cc1ccc(O)c(O)c1)C(=O)O [LEVODOPA] | 0% |  | permeability [3]: 0% |
| CC(=O)N(C)[C@@H](CCc1ccccc1)C(=O)N(C)[C@@H](Cc1ccccc1)C(=O)N(C)[C@@H](Cc1ccccc1)C(=O)N(C)[C@@H](Cc1ccccc1)C(N)=O (Ac-[NMehPhe][NMeF][NMeF][NMeF]-NH2) | 3.7% | 1.8 ×10⁻⁶ cm/s |  |
| NC(=O)N1c2ccccc2C=Cc2ccccc21 [CARBAMAZEPINE] | 16.8% | 8 ×10⁻⁶ cm/s | Papp [1]: 12.8 ×10⁻⁶ cm/s; permeability [3]: 20.6% |
| CN(C(=O)[C@@H](N)Cc1ccc(O)c(O)c1)[C@@H](Cc1ccccc1)C(=O)N(C)[C@@H](Cc1ccccc1)C(=O)N(C)[C@@H](Cc1ccccc1)C(=O)N(C)[C@@H](Cc1ccccc1)C(N)=O (H-[Dopa][NMeF][NMeF][NMeF][NMeF]-NH2) | 2.4% |  | Papp [4]: 1.1 ×10⁻⁶ cm/s |
| CC(=O)N[C@@H](Cc1cccnc1)C(=O)N(C)[C@@H](Cc1ccccc1)C(=O)N(C)[C@@H](Cc1ccccc1)C(=O)N(C)[C@@H](Cc1ccccc1)C(N)=O (Ac-[3Pal][NMeF][NMeF][NMeF]-NH2) | 2.5% | 1.2 ×10⁻⁶ cm/s |  |
| CC(=O)N1Cc2ccccc2C[C@H]1C(=O)N(C)[C@@H](Cc1ccccc1)C(=O)N(C)[C@@H](Cc1ccccc1)C(=O)N(C)[C@@H](Cc1ccccc1)C(N)=O (Ac-[Tic][NMeF][NMeF][NMeF]-NH2) | 4.3% | 2 ×10⁻⁶ cm/s |  |
